According to ChEMBL document CHEMBL4118253, “Expedient synthesis and biological evaluation of alkenyl acyclic nucleoside phosphonate prodrugs” (Bioorg Med Chem, 2018):
pEC50: −log10 of the molar value.

How the values were obtained:
Influenza B virus [1] = assay: Antiviral activity against Influenza B virus infected in MDCK cells assessed as inhibition of virus-induced visual cytopathicity; assay type: functional, organism-based
Sindbis virus = assay: Antiviral activity against Sindbis Virus infected in African green monkey Vero cells assessed as inhibition of virus-induced cytopathicity; assay type: functional, organism-based
[2] = test system: Mammalian orthoreovirus 1; assay: Antiviral activity against Reovirus-1 infected in human HeLa cells assessed as inhibition of virus-induced cytopathicity; assay type: functional, organism-based; conditions: Mammalian orthoreovirus 1, HeLa
[3] = Cytotoxicity against human HeLa cells assessed as alteration of cell morphology by microscopic analysis; assay type: cell-based
Human alphaherpesvirus 1 [4] = assay: Antiviral activity against Herpes simplex virus 1 KOS infected in HEL cells assessed as inhibition of virus-induced cytopathicity; assay type: functional, organism-based; conditions: Human alphaherpesvirus 1, KOS
Influenza A virus [5] = assay: Antiviral activity against Influenza A virus H1N1 infected in MDCK cells assessed as inhibition of virus-induced visual cytopathicity; assay type: functional, organism-based
[6] = test system: Respiratory syncytial virus; assay: Antiviral activity against Respiratory syncytial virus infected in human HeLa cells assessed as inhibition of virus-induced cytopathicity; assay type: functional, organism-based
Human alphaherpesvirus 3 [7] = assay: Antiviral activity against thymidine kinase deficient Varicella-Zoster virus infected in HEL cells assessed as reduction in virus plaque formation; assay type: functional, organism-based; conditions: Human alphaherpesvirus 3, HEL
Human adenovirus 2 = assay: Antiviral activity against Adenovirus 2 infected in HEL cells assessed as inhibition of virus-induced cytopathicity; assay type: functional, organism-based; conditions: Human mastadenovirus C
Influenza A virus H3N2 [8] = assay: Antiviral activity against Influenza A virus H3N2 infected in MDCK cells assessed as inhibition of virus-induced cytopathicity by MTS assay; assay type: functional, organism-based
[9] = Cytotoxicity against MDCK cells assessed as alteration of cell morphology by microscopic analysis; assay type: cell-based, Canis lupus familiaris; conditions: dog
Human alphaherpesvirus 2 = assay: Antiviral activity against Herpes simplex virus 2 G infected in HEL cells assessed as inhibition of virus-induced cytopathicity; assay type: functional, organism-based; conditions: Human alphaherpesvirus 2, strain G
Human betaherpesvirus 5 [10] = assay: Antiviral activity against Human cytomegalovirus Davis infected in HEL cells assessed as inhibition of virus-induced cytopathicity; assay type: functional, organism-based; conditions: Human betaherpesvirus 5, Davis
Human alphaherpesvirus 3 [11] = assay: Antiviral activity against thymidine kinase expressing Varicella-Zoster virus infected in HEL cells assessed as reduction in virus plaque formation; assay type: functional, organism-based; conditions: Human alphaherpesvirus 3, HEL
Human betaherpesvirus 5 [12] = assay: Antiviral activity against Human cytomegalovirus AD169 infected in HEL cells assessed as inhibition of virus-induced cytopathicity; assay type: functional, organism-based; conditions: Human betaherpesvirus 5, AD169, HEL
Punta Toro virus = assay: Antiviral activity against Punta Toro virus infected in African green monkey Vero cells assessed as inhibition of virus-induced cytopathicity; assay type: functional, organism-based
Human coronavirus 229E = assay: Antiviral activity against Human coronavirus 229E infected in HEL cells assessed as inhibition of virus-induced cytopathicity; assay type: functional, organism-based
[13] = Cytotoxicity against African green monkey Vero cells assessed as alteration of cell morphology by microscopic analysis; assay type: cell-based; conditions: chlorocebus sabaeus
Method in brief: (§1)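 The value is the minimal cytotoxic concentration (MCC), the lowest concentration that causes a microscopically visible change in cell morphology. It was read in the same HEL or Vero cell cultures used for the antiviral tests.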

Human alphaherpesvirus 1 [14] = assay: Antiviral activity against acyclovir-resistant thymidine kinase deficient Herpes simplex virus 1 KOS infected in HEL cells assessed as inhibition of virus-induced cytopathicity; assay type: functional, organism-based; conditions: Human alphaherpesvirus 1, KOS
[15] = Half life in human serum by 31P NMR analysis; assay type: ADME, cell-free
Human respirovirus 3 = assay: Antiviral activity against Parainfluenza virus 3 infected in human HeLa cells assessed as inhibition of virus-induced cytopathicity; assay type: functional, organism-based; conditions: Human respirovirus 3, HeLa
Coxsackievirus B4 = assay: Antiviral activity against Coxsackie virus B4 infected in African green monkey Vero cells assessed as inhibition of virus-induced cytopathicity; assay type: functional, organism-based; conditions: Enterovirus B
[16] = Half life in rat serum by 31P NMR analysis; assay type: ADME, cell-free
Yellow fever virus = assay: Antiviral activity against Yellow fever virus infected in African green monkey Vero cells assessed as inhibition of virus-induced cytopathicity; assay type: functional, organism-based
[17] = Cytotoxicity against HEL cells assessed as alteration of cell morphology by microscopic analysis; assay type: cell-based; conditions: human; method in brief: as §1
Influenza B virus [18] = assay: Antiviral activity against Influenza B virus infected in MDCK cells assessed as inhibition of virus-induced cytopathicity by MTS assay; assay type: functional, organism-based
Vaccinia virus = assay: Antiviral activity against Vaccinia virus infected in HEL cells assessed as inhibition of virus-induced cytopathicity; assay type: functional, organism-based; conditions: Orthopoxvirus vaccinia
Influenza A virus H3N2 [19] = assay: Antiviral activity against Influenza A virus H3N2 infected in MDCK cells assessed as inhibition of virus-induced visual cytopathicity; assay type: functional, organism-based
Influenza A virus [20] = assay: Antiviral activity against Influenza A virus H1N1 infected in MDCK cells assessed as inhibition of virus-induced cytopathicity by MTS assay; assay type: functional, organism-based
[21] = test system: Vesicular stomatitis virus; assay: Antiviral activity against Vesicular stomatitis virus infected in human HeLa cells assessed as inhibition of virus-induced cytopathicity; assay type: functional, organism-based

SMILES: C/C(=C\CP(=O)(N[C@@H](C)C(=O)OC(C)C)Oc1cccc2c1CCCC2)Cn1cc(C)c(=O)[nH]c1=O (some centres undefined)
- pEC50 (Influenza B virus [1]): < 4.00
- pEC50 (Sindbis virus): < 4.00
- pEC50 [2]: < 4.00
- MCC [3]: ≥ 20 µM
- pEC50 (Human alphaherpesvirus 1 [4]): < 4.00
- pEC50 (Influenza A virus [5]): < 4.00
- pEC50 [6]: < 4.00
- pEC50 (Human alphaherpesvirus 3 [7]): 4.27
- pEC50 (Human adenovirus 2): < 4.00
- pEC50 (Influenza A virus H3N2 [8]): < 4.00
- MCC [9]: > 100 µM
- pEC50 (Human alphaherpesvirus 2): < 4.00
- pEC50 (Human betaherpesvirus 5 [10]): < 4.70
- pEC50 (Human alphaherpesvirus 3 [11]): 4.23
- pEC50 (Human betaherpesvirus 5 [12]): < 4.00
- pEC50 (Punta Toro virus): < 4.00
- pEC50 (Human coronavirus 229E): < 4.00
- MCC [13]: ≥ 20 µM
- pEC50 (Human alphaherpesvirus 1 [14]): < 4.00
- t1/2 [15]: > 12 h
- pEC50 (Human respirovirus 3): < 4.00
- pEC50 (Coxsackievirus B4): < 4.00
- t1/2 [16]: > 12 h
- pEC50 (Yellow fever virus): < 4.00
- MCC [17]: > 100 µM
- pEC50 (Influenza B virus [18]): < 4.00
- pEC50 (Vaccinia virus): < 4.00
- pEC50 (Influenza A virus H3N2 [19]): < 4.00
- pEC50 (Influenza A virus [20]): < 4.00
- pEC50 [21]: < 4.00

SMILES: C/C(=C\CP(=O)(N[C@@H](C)C(=O)OC(C)C)Oc1ccccc1)Cn1ccc(=O)[nH]c1=O (some centres undefined)
- pEC50 (Influenza B virus [1]): < 4.00
- pEC50 (Sindbis virus): < 4.00
- pEC50 [2]: < 4.00
- MCC [3]: > 100 µM
- pEC50 (Human alphaherpesvirus 1 [4]): < 4.00
- pEC50 (Influenza A virus [5]): < 4.00
- pEC50 [6]: < 4.00
- pEC50 (Human alphaherpesvirus 3 [7]): < 4.00
- pEC50 (Human adenovirus 2): < 4.00
- pEC50 (Influenza A virus H3N2 [8]): < 4.00
- MCC [9]: > 100 µM
- pEC50 (Human alphaherpesvirus 2): < 4.00
- pEC50 (Human betaherpesvirus 5 [10]): < 4.00
- pEC50 (Human alphaherpesvirus 3 [11]): < 4.00
- pEC50 (Human betaherpesvirus 5 [12]): < 4.00
- pEC50 (Punta Toro virus): < 4.00
- pEC50 (Human coronavirus 229E): < 4.00
- MCC [13]: > 100 µM
- pEC50 (Human alphaherpesvirus 1 [14]): < 4.00
- pEC50 (Human respirovirus 3): < 4.00
- pEC50 (Coxsackievirus B4): < 4.00
- pEC50 (Yellow fever virus): < 4.00
- MCC [17]: > 100 µM
- pEC50 (Influenza B virus [18]): < 4.00
- pEC50 (Vaccinia virus): < 4.00
- pEC50 (Influenza A virus H3N2 [19]): < 4.00
- pEC50 (Influenza A virus [20]): < 4.00
- pEC50 [21]: < 4.00

SMILES: C/C(=C\CP(=O)(N[C@@H](C)C(=O)OCc1ccccc1)Oc1cccc2ccccc12)Cn1ccc(=O)[nH]c1=O (some centres undefined)
- pEC50 (Influenza B virus [1]): < 4.00
- pEC50 (Sindbis virus): < 4.00
- pEC50 [2]: < 4.00
- MCC [3]: > 100 µM
- pEC50 (Human alphaherpesvirus 1 [4]): < 4.00
- pEC50 (Influenza A virus [5]): < 4.00
- pEC50 [6]: < 4.00
- pEC50 (Human alphaherpesvirus 3 [7]): 4.23
- pEC50 (Human adenovirus 2): < 4.00
- pEC50 (Influenza A virus H3N2 [8]): < 4.00
- MCC [9]: > 100 µM
- pEC50 (Human alphaherpesvirus 2): < 4.00
- pEC50 (Human betaherpesvirus 5 [10]): < 4.00
- pEC50 (Human alphaherpesvirus 3 [11]): 4.00
- pEC50 (Human betaherpesvirus 5 [12]): < 4.00
- pEC50 (Punta Toro virus): < 4.00
- pEC50 (Human coronavirus 229E): < 4.00
- MCC [13]: > 100 µM
- pEC50 (Human alphaherpesvirus 1 [14]): < 4.00
- pEC50 (Human respirovirus 3): < 4.00
- pEC50 (Coxsackievirus B4): < 4.00
- pEC50 (Yellow fever virus): < 4.00
- MCC [17]: > 100 µM
- pEC50 (Influenza B virus [18]): < 4.00
- pEC50 (Vaccinia virus): < 4.00
- pEC50 (Influenza A virus H3N2 [19]): < 4.00
- pEC50 (Influenza A virus [20]): < 4.00
- pEC50 [21]: < 4.00

SMILES: C/C(=C\CP(=O)(N[C@@H](C)C(=O)OCc1ccccc1)Oc1ccccc1)Cn1cc(C)c(=O)[nH]c1=O (some centres undefined)
- pEC50 (Influenza B virus [1]): < 4.00
- pEC50 (Sindbis virus): < 4.00
- pEC50 [2]: < 4.00
- MCC [3]: > 100 µM
- pEC50 (Human alphaherpesvirus 1 [4]): < 4.00
- pEC50 (Influenza A virus [5]): < 4.00
- pEC50 [6]: < 4.00
- pEC50 (Human alphaherpesvirus 3 [7]): 4.33
- pEC50 (Human adenovirus 2): < 4.00
- pEC50 (Influenza A virus H3N2 [8]): < 4.00
- MCC [9]: > 100 µM
- pEC50 (Human alphaherpesvirus 2): < 4.00
- pEC50 (Human betaherpesvirus 5 [10]): < 4.00
- pEC50 (Human alphaherpesvirus 3 [11]): 4.25
- pEC50 (Human betaherpesvirus 5 [12]): < 4.00
- pEC50 (Punta Toro virus): < 4.00
- pEC50 (Human coronavirus 229E): < 4.00
- MCC [13]: > 100 µM
- pEC50 (Human alphaherpesvirus 1 [14]): < 4.00
- pEC50 (Human respirovirus 3): < 4.00
- pEC50 (Coxsackievirus B4): < 4.00
- pEC50 (Yellow fever virus): < 4.00
- MCC [17]: > 100 µM
- pEC50 (Influenza B virus [18]): < 4.00
- pEC50 (Vaccinia virus): < 4.00
- pEC50 (Influenza A virus H3N2 [19]): < 4.00
- pEC50 (Influenza A virus [20]): < 4.00
- pEC50 [21]: < 4.00
